Assay results from publication PMC8900268 (Journal of medicinal chemistry, 2021).

How the values were obtained:
[1] = target: {BCL-2:compound:VCB} ternary complexes (Homo sapiens, UniProt P10415+P40337); assay: NanoBRET ternary complex formation with BCL-2 and VCB in live 293T cells; format: cell-based; settings: 6 h
Procedure, shortened: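 HEK 293T cells were transfected with 1 μg HaloTag-VHL, 10 ng HiBit-BCL-2 and 10 ng LgBit. After 24 h, 2×10^4 cells/well were placed in phenol-red-free Opti-MEM with 4% FBS ± HaloTag NanoBRET 618 ligand overnight at 37 °C. Serially diluted test compound was added for 6 h, then Nano-Glo substrate. mBRET ratio calculated. Mean ± s.e.m. of two independent experiments in triplicate.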

[2] = test system: RS4;11 cells; assay: MTS cell viability assay in RS4; format: cell-based; settings: for activity loss (IC50 change) after pre-treatment with VHL-032: RS4;11 cells, 48 h, pre-treatment with VHL-032 (10 μM); for IC50: Homo sapiens, RS4-11, 48 h, read-out: IC50, cell-killing potency in RS4;11
[3] = target: BCL-2 with VCB (Homo sapiens, UniProt P10415+P40337); assay: AlphaLISA cell-free ternary complex formation, BCL-2 and VCB; format: biochemical
Procedure, shortened: (§1)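 Recombinant His-tagged BCL-2 or BCL-XL and GST-tagged VHL–elongin B–elongin C–Cul2 (VCB) were each added at 20 nM with a 4× serial dilution of test compound. Buffer: 25 mM HEPES pH 7.5, 100 mM NaCl, 0.1% BSA, 0.005% Tween 20. Incubation 30 min at room temperature, then glutathione donor beads for 15 min and anti-His acceptor beads for 45 min, both in the dark. AlphaLISA luminescence plotted against log concentration.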

[4] = target: BCL-XL with VCB (Homo sapiens, UniProt P40337+Q07817); assay: AlphaLISA cell-free ternary complex formation, BCL-XL and VCB; format: biochemical
Procedure, shortened: as §1

[5] = target: T1, BCL-XL (Homo sapiens, UniProt Q07817); assay: BCL-XL degradation in MOLT-4 cells by western blotting; format: cell-based
Procedure, shortened: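 MOLT-4 cells were exposed to test compound for 16 h across a concentration range. Other arms: 100 nM time course; 100 nM for 16 h, then washout; and pretreatment with 10 μM VHL-032 or 1 μM MG-132 before 12 h exposure. Lysates were immunoblotted for BCL-XL and β-actin. Band densities were normalised to β-actin. Mean ± SD of three independent experiments in triplicate.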

[6] = target: BCL-2:Bim interaction (Homo sapiens, UniProt P10415); assay: Co-immunoprecipitation of Bim with BCL-2 in RS4; format: cell-based; settings: RS4;11 cells, 12 h, immunoprecipitation with BCL-2
Procedure, shortened: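 RS4;11 cells were treated with test compound for 12 h, ±VHL-032. Lysis in IP buffer with protease/phosphatase inhibitors, then 15000 rpm spin. 1 mg lysate was precleared with mouse IgG and protein A/G agarose for 1 h at 4 °C. IP with 2 μg anti-BCL-2 (or IgG) overnight at 4 °C, then beads for 2 h. After three washes, immunoblotted for Bim. Inputs probed for Bim, BCL-2 and β-actin. Two independent experiments.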

[7] = target: T1, BCL-XL; assay: BCL-XL protein levels in human platelets by western blotting; format: cell-based; settings: 16 h treatment
Procedure, shortened: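 Platelets came from purchased human platelet-rich plasma in acid citrate buffer with 1 μM PGE1 and 0.2 units/mL apyrase (final). They were pelleted at 1200 g for 10 min, washed and resuspended in HEPES Tyrode's buffer with the same PGE1/apyrase. Platelets were treated with test compound for 16 h, then immunoblotted for BCL-XL.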

[8] = target: BCL-2 (Homo sapiens, UniProt P10415); assay: BCL-2 degradation by western blotting in MOLT-4 and RS4; format: cell-based; settings: 16 h
[9] = test system: NCI-H146 cells; assay: Cell viability assay in NCI-H146 cells; format: cell-based; settings: BCL-2/BCL-XL dual-dependent cells
Procedure, shortened: (§2)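 Cells were seeded at 50,000/well in complete medium and dosed 30 min later at nine concentrations in triplicate. Viability was read by MTS after 48 h. Percentage viability was fitted by non-linear regression.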

[10] = target: T1, BCL-XL; assay: BCL-XL degradation in HEK 293T cells by immunoblotting; format: cell-based
Procedure, shortened: (§3)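 HEK 293T cells grown in DMEM with 10% FBS and 1% penicillin–streptomycin at 37 °C, 5% CO2, then treated with test compound. Lysates made with protease/phosphatase inhibitors, run on 4–20% Tris-glycine gels and transferred to PVDF. Blocked in 5% milk/TBS-Tween. Primary antibodies overnight at 4 °C, HRP secondary, ECL detection. Cleaved PARP probed as apoptosis marker.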

[11] = test system: MOLT-4 cells; assay: Apoptosis induction in MOLT-4 cells; format: cell-based, human; settings: caspase-3 mediated
Procedure, shortened: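 MOLT-4 cells were given test compound for 16 h, then immunoblotted for cleaved and full caspase-3, cleaved and full PARP, and β-actin. Separately, cells (5×10^4/well) were pretreated ±2 μM QVD for 4 h, then given 10 nM compound for 48 h. Read by immunoblot, or by Annexin-V–Alexa Fluor 647 (1:50) plus PI (10 μg/mL) staining for 30 min at room temperature in the dark, then flow cytometry.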

[12] = test system: NCI-H211 cells; assay: Cell viability assay in NCI-H211 cells; format: cell-based; settings: BCL-2/BCL-XL dual-dependent cells
Procedure, shortened: as §2

[13] = test system: MCL-1; assay: MCL-1 levels in HEK 293T cells by immunoblotting; format: cell-based
Procedure, shortened: as §3

[14] = target: BCL-2 (Homo sapiens, UniProt P10415+P40337); assay: AlphaScreen displacement binding assay, BCL-2; settings: displacement of Biotin-Bim
[15] = test system: MOLT-4 cells; assay: MTS cell viability assay in MOLT-4 cells; format: cell-based; settings: Homo sapiens, MOLT-4, 48 h, read-out: IC50, cell-killing potency in MOLT-4
[16] = target: BCL-XL (Homo sapiens, UniProt P40337+Q07817); assay: AlphaScreen displacement binding assay, BCL-XL; settings: displacement of Biotin-Bad
[17] = test system: human platelets; settings: earlier study; ref 10a; cited from earlier work
[18] = test system: MOLT-4 cells; settings: ref 10a; cited from earlier work

formation of {BCL-2:compound:VCB} ternary complexes in live cells [1] | activity loss (IC50 change) after pre-treatment with VHL-032 [2] | formation of ternary complexes with BCL-2 and VCB [3] | formation of ternary complexes with BCL-XL and VCB [4] | BCL-XL degradation (in words) [5] | effect on BCL-2:Bim interaction [6] | Compound | IC50 [2] [nM] | also measured
able to form | 2.6 fold | can form stable ternary complexes | can form stable ternary complexes |  |  | Cc1ncsc1-c1ccc([C@H](C)NC(=O)[C@@H]2C[C@@H](O)CN2C(=O)[C@@H](NC(=O)CCCCCCCCC(=O)NC[C@@]2(C)CCC(c3ccc(Cl)cc3)=C(CN3CCN(c4ccc(C(=O)NS(=O)(=O)c5ccc(N[C@H](CCN6CCOCC6)CSc6ccccc6)c(S(=O)(=O)C(F)(F)F)c5)cc4)CC3)C2)C(C)(C)C)cc1 [PZ703a, N^1-(((S)-4’-Chloro-4-methyl-6-((4-(4-(((4-(((R)-4-morpholino-1-(phenylthio)butan-2-yl)amino)-3-((trifluoromethyl)sulfonyl)phenyl)sulfonyl)carbamoyl)phenyl)piperazin-1-yl)methyl)-2,3,4,5-tetrahydro-[1,1’-biphenyl]-4-yl)methyl)-N^10-((S)-1-((2S,4R)-4-hydroxy-2-(((S)-1-(4-(4-methylthiazol-5-yl)phenyl)ethyl)carbamoyl)pyrrolidin-1-yl)-3,3-dimethyl-1-oxobutan-2-yl)decanediamide] |  | 
could not | no significant IC50 value changes |  |  | did not induce BCL-XL degradation | minimal effect | Cc1ncsc1-c1ccc([C@H](C)NC(=O)[C@@H]2C[C@H](O)CN2C(=O)[C@@H](NC(=O)CCCCCCCCC(=O)NC[C@]2(C)CCC(c3ccc(Cl)cc3)=C(CN3CCN(c4ccc(C(=O)NS(=O)(=O)c5ccc(N[C@H](CCN6CCOCC6)CSc6ccccc6)c(S(=O)(=O)C(F)(F)F)c5)cc4)CC3)C2)C(C)(C)C)cc1 [PZ703b-NC] |  | 
able to form |  |  |  |  |  | Cc1ncsc1-c1ccc([C@H](C)NC(=O)[C@@H]2C[C@@H](O)CN2C(=O)[C@@H](NC(=O)CCCCCCCCC(=O)NCC2(C)CCC(c3ccc(Cl)cc3)=C(CN3CCN(c4ccc(C(=O)NS(=O)(=O)c5ccc(N[C@H](CCN6CCOCC6)CSc6ccccc6)c(S(=O)(=O)C(F)(F)F)c5)cc4)CC3)C2)C(C)(C)C)cc1 (stereo partly drawn) [PP5, N^1-((4’-Chloro-4-methyl-6-((4-(4-(((4-(((R)-4-morpholino-1-(phenylthio)butan-2-yl)amino)-3-((trifluoromethyl)sulfonyl)phenyl)sulfonyl)carbamoyl)phenyl)piperazin-1-yl)methyl)-2,3,4,5-tetrahydro-[1,1’-biphenyl]-4-yl)methyl)-N^10-((S)-1-((2S,4R)-4-hydroxy-2-(((S)-1-(4-(4-methylthiazol-5-yl)phenyl)ethyl)carbamoyl)pyrrolidin-1-yl)-3,3-dimethyl-1-oxobutan-2-yl)decanediamide] |  | 
able to form |  | can form stable ternary complexes | can form stable ternary complexes | rapid and durable BCL-XL degradation | can inhibit BCL-2:Bim interaction | Cc1ncsc1-c1ccc([C@H](C)NC(=O)[C@@H]2C[C@@H](O)CN2C(=O)[C@@H](NC(=O)CCCCCCCCC(=O)NC[C@]2(C)CCC(c3ccc(Cl)cc3)=C(CN3CCN(c4ccc(C(=O)NS(=O)(=O)c5ccc(N[C@H](CCN6CCOCC6)CSc6ccccc6)c(S(=O)(=O)C(F)(F)F)c5)cc4)CC3)C2)C(C)(C)C)cc1 [PZ703b, N^1-(((R)-4’-Chloro-4-methyl-6-((4-(4-(((4-(((R)-4-morpholino-1-(phenylthio)butan-2-yl)amino)-3-((trifluoromethyl)sulfonyl)phenyl)sulfonyl)carbamoyl)phenyl)piperazin-1-yl)methyl)-2,3,4,5-tetrahydro-[1,1’-biphenyl]-4-yl)methyl)-N^10-((S)-1-((2S,4R)-4-hydroxy-2-(((S)-1-(4-(4-methylthiazol-5-yl)phenyl)ethyl)carbamoyl)pyrrolidin-1-yl)-3,3-dimethyl-1-oxobutan-2-yl)decanediamide] |  | effect on BCL-XL protein levels in platelets [7]: did not cause significant changes; BCL-2 degradation (in words) [8]: did not observe significant BCL-2 degradation; killing of NCI-H146 cells [9]: efficiently kill; BCL-XL degradation in HEK 293T cells [10]: effectively induce BCL-XL degradation; induction of apoptosis in MOLT-4 cells [11]: potently induced apoptosis; killing of NCI-H211 cells [12]: efficiently kill; MCL-1 decrease in HEK 293T cells [13]: no MCL-1 decrease was observed
could not | no significant IC50 value changes |  |  |  | minimal effect | Cc1ncsc1-c1ccc([C@H](C)NC(=O)[C@@H]2C[C@@H](O)CN2C(=O)[C@@H](NC(=O)CCCCCC(=O)N2CCN(CC[C@H](CSc3ccccc3)Nc3ccc(S(=O)(=O)NC(=O)c4ccc(N5CCN(CC6=C(c7ccc(Cl)cc7)CCC(C)(C)C6)CC5)cc4)cc3S(=O)(=O)C(F)(F)F)CC2)C(C)(C)C)cc1 [DT2216] | 212 ± 27.4 | Kd ([14]; Kd BCL-2 w VHL, ternary binding, with GST-VCB): 1.46 ± 0.41 nM; Kd ([14]; Kd BCL-2 w/o VHL, binary binding, without VCB): 2.25 ± 0.33 nM; IC50 [15]: 75.3 ± 9.1 nM; Kd ([16]; Kd BCL-XL w VHL, ternary binding, with GST-VCB): 2.18 ± 0.51 nM; Kd ([16]; Kd BCL-XL w/o VHL, binary binding, without VCB): 7.58 ± 0.62 nM; selectivity for MOLT-4 over human platelets [17]: ~ 200 fold; fold more potent than warhead ABT-263 against MOLT-4 [18]: 4 fold
 |  |  |  |  |  | Cc1ncsc1-c1ccc([C@H](C)NC(=O)[C@@H]2C[C@@H](O)CN2C(=O)[C@@H](NC(=O)CCCCCC(=O)NCC2(C)CCC(c3ccc(Cl)cc3)=C(CN3CCN(c4ccc(C(=O)NS(=O)(=O)c5ccc(N[C@H](CCN6CCOCC6)CSc6ccccc6)c(S(=O)(=O)C(F)(F)F)c5)cc4)CC3)C2)C(C)(C)C)cc1 (stereo partly drawn) [PP2, N^1-((4’-Chloro-4-methyl-6-((4-(4-(((4-(((R)-4-morpholino-1-(phenylthio)butan-2-yl)amino)-3-((trifluoromethyl)sulfonyl)phenyl)sulfonyl)carbamoyl)phenyl)piperazin-1-yl)methyl)-2,3,4,5-tetrahydro-[1,1’-biphenyl]-4-yl)methyl)-N^7-((S)-1-((2S,4R)-4-hydroxy-2-(((S)-1-(4-(4-methylthiazol-5-yl)phenyl)ethyl)carbamoyl)pyrrolidin-1-yl)-3,3-dimethyl-1-oxobutan-2-yl)heptanediamide] | 234 ± 21.6 | 
